Columns and labels:
[1] = Neuroprotective activity in Swiss-Webster mouse neocortical cells with oxygen and glucose deprivation assessed as decrease in lactic dehydrogenase leakage at 217 uM; type: functional; design: scale not given: the % may be the effect or the level left
In short: (§1)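 Cultured neocortical cells were exposed to OGD with compound at one of three final concentrations; controls received the same volume of glucose-free Earle's buffer instead. For OGD, the chamber was flushed with 95% N2/5% CO2 for 10 min, sealed, and kept at 37 °C for 25 min, followed by 30 min under normal conditions. The treatment was repeated twice, and cells were held 6 h at 37 °C after the last one. LDH was measured in medium and in freeze-thaw lysate. Leakage = extracellular/(extracellular+intracellular) ×100%.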

Plasma [2] = experiment: Antioxidant activity in New Zealand White rabbit plasma assessed as increase in conjugated diene formation at 217 uM by thiobarbituric acid method; type: functional, Oryctolagus cuniculus
In short: (§2)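 LDL was isolated from New Zealand White rabbit plasma, and its susceptibility to oxidation was measured by a previously published method. Each compound was tested at three final concentrations. Freshly prepared vitamin C served as the positive control.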

Brain [3] = experiment: Antioxidant activity in rat brain assessed as malondialdehyde level at 21.7 uM by thiobarbituric acid method; type: functional
In short: (§3)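 Rat brain MDA was measured by the thiobarbituric acid method, following a previously published protocol. Each compound was tested at three final concentrations. Freshly prepared vitamin C served as the positive control.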

Brain [4] = experiment: Antioxidant activity in rat brain assessed as malondialdehyde level at 217 uM by thiobarbituric acid method; type: functional; in short: as §3
Plasma [5] = experiment: Antioxidant activity in New Zealand White rabbit plasma assessed as increase in conjugated diene formation at 21.7 uM by thiobarbituric acid method; type: functional, Oryctolagus cuniculus; in short: as §2
[6] = Neuroprotective activity in Swiss-Webster mouse neocortical cells with oxygen and glucose deprivation assessed as decrease in lactic dehydrogenase leakage at 21.7 uM; type: functional; design: scale not given: the % may be the effect or the level left; in short: as §1
Brain [7] = experiment: Antioxidant activity in rat brain assessed as malondialdehyde level at 2.17 uM by thiobarbituric acid method; type: functional; in short: as §3
[8] = Neuroprotective activity in Swiss-Webster mouse neocortical cells with oxygen and glucose deprivation assessed as decrease in lactic dehydrogenase leakage at 2.17 uM; type: functional; design: scale not given: the % may be the effect or the level left; in short: as §1
Plasma [9] = experiment: Antioxidant activity in New Zealand White rabbit plasma assessed as increase in conjugated diene formation at 2.17 uM by thiobarbituric acid method; type: functional, Oryctolagus cuniculus; in short: as §2
Plasma [10] = experiment: Antioxidant activity in New Zealand White rabbit plasma assessed as increase in conjugated diene formation at 37 uM by thiobarbituric acid method; type: functional, Oryctolagus cuniculus; in short: as §2
Plasma [11] = experiment: Antioxidant activity in New Zealand White rabbit plasma assessed as increase in conjugated diene formation at 3.70 uM by thiobarbituric acid method; type: functional, Oryctolagus cuniculus; in short: as §2
Brain [12] = experiment: Antioxidant activity in rat brain assessed as malondialdehyde level at 37 uM by thiobarbituric acid method; type: functional; in short: as §3
[13] = Neuroprotective activity in Swiss-Webster mouse neocortical cells with oxygen and glucose deprivation assessed as decrease in lactic dehydrogenase leakage at 3.70 uM; type: functional; design: scale not given: the % may be the effect or the level left; in short: as §1
Plasma [14] = experiment: Antioxidant activity in New Zealand White rabbit plasma assessed as increase in conjugated diene formation at 370 uM by thiobarbituric acid method; type: functional, Oryctolagus cuniculus; in short: as §2
[15] = Neuroprotective activity in Swiss-Webster mouse neocortical cells with oxygen and glucose deprivation assessed as decrease in lactic dehydrogenase leakage at 37 uM; type: functional; design: scale not given: the % may be the effect or the level left; in short: as §1
Brain [16] = experiment: Antioxidant activity in rat brain assessed as malondialdehyde level at 3.70 uM by thiobarbituric acid method; type: functional; in short: as §3
Brain [17] = experiment: Antioxidant activity in rat brain assessed as malondialdehyde level at 370 uM by thiobarbituric acid method; type: functional; in short: as §3
[18] = Neuroprotective activity in Swiss-Webster mouse neocortical cells with oxygen and glucose deprivation assessed as decrease in lactic dehydrogenase leakage at 370 uM; type: functional; design: scale not given: the % may be the effect or the level left; in short: as §1
Brain [19] = experiment: Antioxidant activity in rat brain assessed as malondialdehyde level at 568 uM by thiobarbituric acid method; type: functional; in short: as §3
Plasma [20] = experiment: Antioxidant activity in New Zealand White rabbit plasma assessed as increase in conjugated diene formation at 568 uM by thiobarbituric acid method; type: functional, Oryctolagus cuniculus; in short: as §2

Row | SMILES | Activity [1] [%] | Activity (Plasma [2]) [%] | Activity (Brain [3]) [nmol/mg protein] | Activity (Brain [4]) [nmol/mg protein] | Activity (Plasma [5]) [%] | Activity [6] [%] | Activity (Brain [7]) [nmol/mg protein] | Activity [8] [%] | Activity (Plasma [9]) [%] | Activity (Plasma [10]) [%] | Activity (Plasma [11]) [%] | Activity (Brain [12]) [nmol/mg protein] | Activity [13] [%] | Activity (Plasma [14]) [%] | Activity [15] [%] | Activity (Brain [16]) [nmol/mg protein] | Activity (Brain [17]) [nmol/mg protein] | Activity [18] [%] | Activity (Brain [19]) [nmol/mg] | Activity (Plasma [20]) [%]
1 | COc1cc(-c2cc(=O)c3c(O)cc(O)cc3o2)ccc1O[C@@H]1O[C@H](CO)[C@@H](O)[C@H](O)[C@H]1O | 21.14 | 0.32 | 1.43 | 1.16 | 30.16 | 22.74 | 1.46 | 25.52 | 51.62 |  |  |  |  |  |  |  |  |  |  | 
2 | COC1=CC(=O)c2c(ccc3cc(O)c(O)cc23)C1=O |  |  |  |  |  |  |  |  |  | 112.97 | 67.46 | 1.43 | 38.3 | 95.09 | 41.09 | 1.52 | 1.23 | 36.58 |  | 
3 | COc1cc(-c2cc(=O)c3c(O)cc(O[C@@H]4O[C@H](CO)[C@@H](O)[C@H](O)[C@H]4O)cc3o2)ccc1O | 21.99 | 11.52 | 1.19 | 0.95 | 66.21 | 22.51 | 1.37 | 27.35 | 62.24 |  |  |  |  |  |  |  |  |  |  | 
4 | O=C1O[C@H]([C@@H](O)CO)C(O)=C1O [ASCORBIC ACID] |  |  |  |  |  |  |  |  |  |  |  |  |  |  |  |  |  |  | 1.35 | 0.17
